{"source": "ChEMBL document CHEMBL5154792", "about": "“A New Amino Acid for Improving Permeability and Solubility in Macrocyclic Peptides through Side Chain-to-Backbone Hydrogen Bonding” (J Med Chem, 2022)", "key": {"[1]": {"test": "Apparent permeability of the compound after 15 hrs by UPLC-MS based PAMPA", "assay_type": "ADME", "settings": "for Papp at 15 h: PAMPA; for Papp: pampa, 15 h", "summary_of_the_method": "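Donor: 2 µM peptide in PBS pH 7.4 with 5% DMSO final. Acceptor: 5% DMSO in PBS. Membrane of 1% (w/v) soybean lecithin in n-dodecane. Incubated ~15 h at room temperature (exact time recorded) in a humidified sealed chamber. Donor and acceptor wells quantified by UPLC-MS in quadruplicate. Papp derived from %T (acceptor vs theoretical equilibrium) using membrane area 240 mm2.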"}, "[2]": {"test": "Thermodynamic solubility of the compound at pH 7.4 after 24 hrs by UPLC-MS analysis", "assay_type": "physicochemical", "settings": "buffer, read-out: Therm_solubility", "summary_of_the_method": "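10 mM DMSO stocks were dried down, redissolved in PBS pH 7.4 (maximum 2 mM), sonicated 1 h, then gently agitated ~24 h at 37 °C. Filtered through 0.7 µm glass fiber, diluted up to 40-fold in MeCN and quantified by UPLC-MS against standard curves (50 µM to 0.1 µM in DMSO).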"}}}
{"smiles": "CC(C)C[C@H]1NC(=O)[C@H]2CCCN2C(=O)[C@H](CCC(=O)N2CCCC2)NC(=O)[C@@H](CC(C)C)NC(=O)[C@@H](CC(C)C)NC(=O)[C@@H](CC(C)C)NC1=O", "values": [{"measurement": "Papp at 15 h", "setting": "[1]", "result": 1.5, "unit": "×10⁻⁶ cm/s"}, {"measurement": "solubility thermodynamic at 24 h", "setting": "[2]", "result": 560, "unit": "µM"}]}
{"smiles": "CC(C)C[C@@H]1NC(=O)[C@@H](CC(C)C)NC(=O)[C@@H](CC(C)C)NC(=O)[C@@H](CC(C)C)NC(=O)[C@@H](CC(C)C)NC(=O)[C@H]2CCCN2C1=O", "values": [{"measurement": "Papp", "setting": "[1]", "result": "5.3 10^-6 cm/s"}, {"measurement": "solubility thermodynamic at 24 h", "setting": "[2]", "result": 240, "unit": "µM"}]}
{"smiles": "COC(=O)CC[C@H]1NC(=O)[C@H]2CCCN2C(=O)[C@H](CC(C)C)NC(=O)[C@H](CC(C)C)NC(=O)[C@@H](CC(C)C)NC(=O)[C@H](CC(C)C)NC1=O", "values": [{"measurement": "Papp at 15 h", "setting": "[1]", "result": 2, "unit": "×10⁻⁶ cm/s"}, {"measurement": "solubility thermodynamic at 24 h", "setting": "[2]", "result": 710, "unit": "µM"}]}
{"smiles": "CC(C)C[C@@H]1NC(=O)[C@@H](CC(C)C)NC(=O)[C@@H](CC(C)C)NC(=O)[C@@H](CCC(=O)N2CCCC2)NC(=O)[C@@H](CC(C)C)NC(=O)[C@H]2CCCN2C1=O", "values": [{"measurement": "Papp at 15 h", "setting": "[1]", "result": 1.1, "unit": "×10⁻⁶ cm/s"}, {"measurement": "solubility thermodynamic at 24 h", "setting": "[2]", "result": 450, "unit": "µM"}]}
{"smiles": "CC(C)C[C@@H]1NC(=O)[C@@H](CCC(=O)N2CCCC2)NC(=O)[C@H](CC(C)C)NC(=O)[C@@H](CC(C)C)NC(=O)[C@H]2CCCN2C(=O)[C@H](CC(C)C)NC1=O", "values": [{"measurement": "Papp at 15 h", "setting": "[1]", "result": 0.14, "unit": "×10⁻⁶ cm/s"}, {"measurement": "solubility thermodynamic at 24 h", "setting": "[2]", "result": 580, "unit": "µM"}]}
{"smiles": "CC(C)C[C@@H]1NC(=O)[C@@H](CC(C)C)NC(=O)[C@@H](CC(C)C)NC(=O)[C@@H](CC(C)C)NC(=O)[C@H]2CCCN2C(=O)[C@H](CCC(=O)N2CCCC2)NC1=O", "values": [{"measurement": "Papp at 15 h", "setting": "[1]", "result": 0.66, "unit": "×10⁻⁶ cm/s"}, {"measurement": "solubility thermodynamic at 24 h", "setting": "[2]", "result": 720, "unit": "µM"}]}
{"smiles": "CC(C)C[C@@H]1NC(=O)[C@H](CCC(=O)N2CCCC2)NC(=O)[C@@H](CC(C)C)NC(=O)[C@@H](CC(C)C)NC(=O)[C@@H](CC(C)C)NC(=O)[C@H]2CCCN2C1=O", "values": [{"measurement": "Papp at 15 h", "setting": "[1]", "result": 0.32, "unit": "×10⁻⁶ cm/s"}, {"measurement": "solubility thermodynamic at 24 h", "setting": "[2]", "result": 510, "unit": "µM"}]}
{"smiles": "CC(C)C[C@@H]1NC(=O)[C@@H](CCC(=O)N2CCCC2)NC(=O)[C@@H](CC(C)C)NC(=O)[C@@H](CC(C)C)NC(=O)[C@@H](CC(C)C)NC(=O)[C@H]2CCCN2C1=O", "values": [{"measurement": "Papp at 15 h", "setting": "[1]", "result": 0.13, "unit": "×10⁻⁶ cm/s"}, {"measurement": "solubility thermodynamic at 24 h", "setting": "[2]", "result": 550, "unit": "µM"}]}
{"smiles": "CC(C)C[C@@H]1NC(=O)[C@@H](CC(C)C)NC(=O)[C@H](CC(C)C)NC(=O)[C@@H](CCC(=O)N(C)C)NC(=O)[C@H]2CCCN2C(=O)[C@H](CC(C)C)NC1=O", "values": [{"measurement": "Papp at 15 h", "setting": "[1]", "result": 0.7, "unit": "×10⁻⁶ cm/s"}, {"measurement": "solubility thermodynamic at 24 h", "setting": "[2]", "result": 1660, "unit": "µM"}]}
{"smiles": "CC(C)C[C@@H]1NC(=O)[C@@H](CC(C)C)NC(=O)[C@@H](CC(C)C)NC(=O)[C@@H](CCC(=O)N2CCCC2)NC(=O)[C@H]2CCCN2C(=O)[C@H](CC(C)C)NC1=O", "values": [{"measurement": "Papp", "setting": "[1]", "result": "1.7 10^-6 cm/s"}, {"measurement": "solubility thermodynamic at 24 h", "setting": "[2]", "result": 640, "unit": "µM"}]}
{"smiles": "CC(C)C[C@@H]1NC(=O)[C@@H](CC(C)C)NC(=O)[C@H](CC(C)C)NC(=O)[C@@H](CC(=O)N(C)C)NC(=O)[C@H]2CCCN2C(=O)[C@H](CC(C)C)NC1=O", "values": [{"measurement": "Papp at 15 h", "setting": "[1]", "result": 0.28, "unit": "×10⁻⁶ cm/s"}, {"measurement": "solubility thermodynamic at 24 h", "setting": "[2]", "result": 1120, "unit": "µM"}]}
{"smiles": "CC(C)C[C@@H]1NC(=O)[C@@H](CC(C)C)NC(=O)[C@H](CCC(=O)N2CCCC2)NC(=O)[C@@H](CC(C)C)NC(=O)[C@H]2CCCN2C(=O)[C@H](CC(C)C)NC1=O", "values": [{"measurement": "Papp at 15 h", "setting": "[1]", "result": 0.23, "unit": "×10⁻⁶ cm/s"}, {"measurement": "solubility thermodynamic at 24 h", "setting": "[2]", "result": 140, "unit": "µM"}]}
{"smiles": "CC(C)C[C@@H]1NC(=O)[C@@H](CC(C)C)NC(=O)[C@@H](CC(C)C)NC(=O)[C@@H](CC(C)C)NC(=O)[C@@H](CCC(=O)N2CCCC2)NC(=O)[C@H]2CCCN2C1=O", "values": [{"measurement": "Papp", "setting": "[1]", "result": "0.56 10^-6 cm/s"}, {"measurement": "solubility thermodynamic at 24 h", "setting": "[2]", "result": 610, "unit": "µM"}]}
{"smiles": "CC(C)C[C@@H]1NC(=O)[C@@H](CC(C)C)NC(=O)[C@H](CC(C)C)NC(=O)[C@@H](CCC(=O)N2CCCC2)NC(=O)[C@H]2CCCN2C(=O)[C@H](CC(C)C)NC1=O", "values": [{"measurement": "Papp", "setting": "[1]", "result": "1.5 10^-6 cm/s"}, {"measurement": "solubility thermodynamic at 24 h", "setting": "[2]", "result": 730, "unit": "µM"}]}
{"smiles": "CC(C)C[C@@H]1NC(=O)[C@@H](CC(C)C)NC(=O)[C@@H](CCC(=O)N2CCCC2)NC(=O)[C@@H](CC(C)C)NC(=O)[C@@H](CC(C)C)NC(=O)[C@H]2CCCN2C1=O", "values": [{"measurement": "Papp at 15 h", "setting": "[1]", "result": 1.3, "unit": "×10⁻⁶ cm/s"}, {"measurement": "solubility thermodynamic at 24 h", "setting": "[2]", "result": 460, "unit": "µM"}]}
{"smiles": "CC(C)C[C@@H]1NC(=O)[C@@H](CCC(=O)N2CCCC2)NC(=O)[C@@H](CC(C)C)NC(=O)[C@@H](CC(C)C)NC(=O)[C@H]2CCCN2C(=O)[C@H](CC(C)C)NC1=O", "values": [{"measurement": "Papp at 15 h", "setting": "[1]", "result": 0.3, "unit": "×10⁻⁶ cm/s"}, {"measurement": "solubility thermodynamic at 24 h", "setting": "[2]", "result": 580, "unit": "µM"}]}
{"smiles": "CC(C)C[C@@H]1NC(=O)[C@@H](CC(C)C)NC(=O)[C@H](CC(C)C)NC(=O)[C@@H](CC(=O)N2CCCC2)NC(=O)[C@H]2CCCN2C(=O)[C@H](CC(C)C)NC1=O", "values": [{"measurement": "Papp at 15 h", "setting": "[1]", "result": 0.56, "unit": "×10⁻⁶ cm/s"}, {"measurement": "solubility thermodynamic at 24 h", "setting": "[2]", "result": 670, "unit": "µM"}]}
{"smiles": "CC(C)C[C@@H]1NC(=O)[C@@H](CC(C)C)NC(=O)[C@H]2CCCN2C(=O)[C@H](CC(C)C)NC(=O)[C@H](CCC(=O)N2CCCC2)NC(=O)[C@@H](CC(C)C)NC1=O", "values": [{"measurement": "Papp at 15 h", "setting": "[1]", "result": 0.28, "unit": "×10⁻⁶ cm/s"}, {"measurement": "solubility thermodynamic at 24 h", "setting": "[2]", "result": 550, "unit": "µM"}]}
{"smiles": "CC(C)C[C@@H]1NC(=O)[C@@H](CC(C)C)NC(=O)[C@H](CC(C)C)NC(=O)[C@@H](CC(C)C)NC(=O)[C@H]2CCCN2C(=O)[C@H](CCC(=O)N2CCCC2)NC1=O", "values": [{"measurement": "Papp at 15 h", "setting": "[1]", "result": 0.18, "unit": "×10⁻⁶ cm/s"}, {"measurement": "solubility thermodynamic at 24 h", "setting": "[2]", "result": 600, "unit": "µM"}]}
{"smiles": "CC(C)C[C@@H]1NC(=O)[C@@H](CC(C)C)NC(=O)[C@H](CC(C)C)NC(=O)[C@@H](CC(C)C)NC(=O)[C@H]2CCCN2C(=O)[C@H](CC(C)C)NC1=O", "values": [{"measurement": "Papp", "setting": "[1]", "result": "8 10^-6 cm/s"}, {"measurement": "solubility thermodynamic at 24 h", "setting": "[2]", "result": 63, "unit": "µM"}]}
{"smiles": "CC(C)C[C@@H]1NC(=O)[C@@H](CC(C)C)NC(=O)[C@@H](CC(C)C)NC(=O)[C@@H](CC(C)C)NC(=O)[C@H]2CCCN2C(=O)[C@H](CC(C)C)NC1=O", "values": [{"measurement": "Papp", "setting": "[1]", "result": "8.1 10^-6 cm/s"}, {"measurement": "solubility thermodynamic at 24 h", "setting": "[2]", "result": 16, "unit": "µM"}]}
{"smiles": "CC(C)C[C@@H]1NC(=O)[C@@H](CC(C)C)NC(=O)[C@@H](CCC(=O)N2CCCC2)NC(=O)[C@@H](CC(C)C)NC(=O)[C@H]2CCCN2C(=O)[C@H](CC(C)C)NC1=O", "values": [{"measurement": "Papp at 15 h", "setting": "[1]", "result": 0.66, "unit": "×10⁻⁶ cm/s"}, {"measurement": "solubility thermodynamic at 24 h", "setting": "[2]", "result": 550, "unit": "µM"}]}
